Results gathered from unrelated publications.
Each line is one published result; the experiments were not run side by side.
Target: Kappa-type opioid receptor (OPRK1, Homo sapiens, UniProt P41145)

Compound	assay	measurement	result
CCOCc1nc(O)c(-c2nnc(Cc3ccc(Cl)cn3)o2)c(O)c1-c1c(OC)cccc1OC	ligand displacement, radioligand	IC50	> 30 µM
O[C@@H]1[C@H](O)[C@@H]2C[C@@H]2[C@H]1n1cnc2c(NCCc3ccccc3)nc(C#Cc3ccccc3)nc21	cell-free assay	Ki	> 10 µM
CCCCN1CCC(COC(=O)c2ccc(N)c(OCF)c2)CC1	cell-free assay, radioligand	Ki	> 10 µM
Cc1ccc(C(=O)NCC2CCN(Cc3ccc(C(C)C)cc3)CC2)cc1	cell-free assay	Ki	> 10 µM
Cc1nccc2c1c(=O)n(C)c1cc(OC[C@@H](N)CC(C)C)c(C#N)cc21	cell-free assay	IC50	29 µM
Clc1ccc(CSc2nnc(-c3ccccn3)n2Cc2cccs2)cc1Cl	β-arrestin recruitment, agonist, imaging	EC50	0.39 µM
CNC(=O)[C@@]12C[C@@H]1[C@@H](n1cnc3c(NC)cc(C#Cc4ccc(Cl)s4)nc31)[C@H](O)[C@@H]2O	cell-free assay	Ki	> 10 µM
Cc1cc(C)nc(C(=O)NC[C@@H]2CCCN(Cc3ccc(F)c(F)c3)C2)c1	cell-free assay	Ki	6.46 µM
O[C@@H]1[C@H](O)[C@@H]2C[C@@H]2[C@H]1n1cnc2c(NCc3cccc(Cl)c3)ncnc21	cell-free assay	Ki	> 10 µM
OCCCN1CC[C@@H]2C[C@H]1c1cc(-c3ccc(C(F)(F)F)cc3)ccc12	ligand displacement, radioligand	Ki	7.09 µM
O=C(c1ccccn1)N(Cc1cccs1)C1(C(=O)NC2CCCCC2)CCCCC1	β-arrestin recruitment, agonist	EC50	0.11 µM
OC[C@@]12C[C@@H]1[C@@H](n1cnc3c(NC(C4CCCC4)C4CCCC4)nc(Cl)nc31)[C@H](O)[C@@H]2O	cell-free assay, radioligand	Ki	0.11 µM
